Assay results as given in the array DNA melting data of Ke et al. (doi:10.1101/2024.01.08.574731).

What was measured:
[1] = melting temperature; fluorescence melt of hairpins on a sequencing array, two-state fit, raised by 9.35 °C to match UV melts; conditions: sodium 0.088 M
Procedure, shortened: (§1)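 Melting temperature and folding enthalpy were obtained by bootstrapped two-state fitting. Fits used Cy3 fluorescence of library hairpins with annealed Cy3 and quencher oligos on a sequenced MiSeq flow cell, imaged in 50 mM Na-HEPES pH 8.0, 25 mM NaCl in 2.5 °C steps up to 60 °C and normalised to pre-quench Cy3 and control constructs. Four replicates were combined by inverse-variance weighting, and fitted temperatures were raised by 9.35 °C to match UV melts.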

[2] = folding enthalpy; higher = less favourable; fluorescence melt of hairpins on a sequencing array, two-state fit; conditions: sodium 0.088 M
Procedure, shortened: as §1

Sequence	Tm [1] [°C]	folding enthalpy [2] [kcal/mol]
CGGCCGGAAACGGTTCCG ((((((....)))..)))	41.1	-21.6
AATTGGAAACAATT (((((....)))))	31.6	-11.3
GCTAGGCGAAAGCCTCGC ((.((((....)))).))	58.9	-17.8
CGAAAGCGGAAACGCTCG (((..(((....))))))	43.5	-18.2
GCATGTGGAAACGTATGC ((((..(....)..))))	41	-26.3
TTTGGGAAACCAAA (((((....)))))	38.2	-13.6
GGTAACGAAAGTTAACC ((((((....))).)))	45.3	-18.2
GCTTGCGAAAGCACAGC ((((((....))).)))	50.5	-20.1
GATCGAGACTTCGATC ((((((....))))))	57.2	-43.3
CGGGTTCGGAAACGACCG (((..(((....))))))	39.4	-19.9
GCGTTGCGAAAGCTAGGC ((.(.((....)).).))	48.9	-19.2
GGCAACCGAAAGGTAGCC (((.(((....))).)))	62.4	-33.6
GGTCCCCGAAAGGGTACC (((.(((....))).)))	53.3	-24.1
GATTATGAAAATAATC ((((((....))))))	40.1	-29.5
GAGTCCGCGAAAGCGCTC (((..(((....))))))	24.8	-7.6
GGTACCGAAAGGTTTACC ((((((....)))..)))	37.1	-13.8
GAATGAGGAAACCCATTC (((((.(....).)))))	36.1	-20.9
GATCTATGCATAGATC ((((((....))))))	49.9	-43.4
GATCAGGCACTGATC ((((((...))))))	59.8	-43.6
GAATTAGGAAACTAGTTC (((.(((....))).)))	27.1	-16.8
GGTGCCGAAAGGCTGACC ((((((....)))..)))	46.8	-13.9
GCGTGCGCACGC ((((....))))	62.2	-45.7
GCACGAGAAATCGTGC ((((((....))))))	68.6	-32
GGACAACGAAAGTTCTCC (((.(((....))).)))	31.3	-22.8

Sequence	Tm [1] [°C]	folding enthalpy [2] [kcal/mol]
GATCTAAAGCTAGATC ((((((....))))))	35.4	-18.3
GCGTTAAGACGC ((((....))))	54	-22.4
CGTAACGGAAACGTACG (((.(((....))))))	44.3	-31
GCGGGTCCCCGC ((((....))))	66.8	-23.5
GATGAACCGAAAGGTATC (((..(((....))))))	28.8	-12.9
GATCGCTAACGCGATC ((((((....))))))	66.5	-35.7
GATCGAAGCCTCGATC ((((((....))))))	50.9	-33
GCTTGGCGAAAGCAATGC ((.(.((....)).).))	38.4	-12.8
GCGCATGGAAACGTGTGC ((.((.(....).)).))	46.6	-36.7
GGGTCGGGAAACCGGCTC (.(.(((....))).).)	47.9	-21.1
GTGGGCTCGAAAGAGCAC (((..(((....))))))	65.5	-26
GATCACTAAGGTGATC ((((((....))))))	57	-35.4
GGTTGCGGAAACGCAGTC (..((((....))))..)	36.1	-12.8
GCGAGCGTTCGC ((((....))))	49	-14.2
CGCGGAAATGTCCGCG ((((((....))))))	69.1	-32.5
GTAATTGGAAACAATTAC (((((((....)))))))	50.4	-45.9
GGGGGAGGAAACTCCCTC (.(((((....))))).)	54.6	-19.3
GATCTTACGCAAGATC ((((((....))))))	42.9	-31.1
GCTAAGCGAAAGCTTTGC ((.((((....)))).))	59.5	-30.6
GCCGAGCGAAAGCTTCGC ((..(((....)))..))	49.2	-11.3
GATCATAGGTATGATC ((((((....))))))	49.1	-40.5
GATCTTGGCGAAGATC ((((((....))))))	47	-30.8
GTTGGGGGAAACCCTAAC (((.(((....))).)))	45.1	-26.6
GATTACGGAAACGTAACC (.(((((....))))).)	33.8	-16.6

Sequence	Tm [1] [°C]	folding enthalpy [2] [kcal/mol]
GATCTAGGAGTAGATC ((((((....))))))	40.4	-30.2
GCTCACCGAAAGGTCAGC (((.(((....))).)))	44.2	-26.3
GCTTGCGGAAACGTAAGC ((((.((....)).))))	52.5	-35.1
GCTCCTGGAAACAAGAGC ((((.((....)).))))	34.8	-27.9
GATCTGTGCCAGATC ((((((...))))))	51.1	-38
GGCAAAGGAAACTTTGCC (((((((....)))))))	62.7	-40.7
GACACCGAAAGGTCAGTC ((((((....)))..)))	35.9	-12.5
GCGACGCGAAAGCTTTGC ((.(.((....)).).))	44.7	-18.6
CCGTAGAAATACGG (((((....)))))	47.3	-17.8
GCGTAGACGAAAGTCCGC (((..(((....))))))	53.7	-34.9
GATGCGCGAAAGCGATC (((.(((....))))))	41.3	-12
GGGGAAACGAAAGTTCCC (((..(((....))))))	52	-22.1
GATCCTGAGAAGGATC ((((((....))))))	57.6	-40.2
CAAGCAGAAATGGTTG (((.((....)).)))	33.6	-19.3
GGTAGAGGAAACTCTATC (.(((((....))))).)	37.1	-26.9
GATGTCGGAAACGGTATC (((..((....))..)))	31.6	-21.2
GTAACCGAAAGGTCTTAC ((((((....)))..)))	30.6	-11.6
GCCAGCGAAAGCTGCGGC ((((((....)))..)))	61.4	-13
GATCGGGCTCCCGATC ((((((....))))))	58.5	-40.6
GCGTTGCGAAAGCATGGC ((..(((....)))..))	42.9	-18.9
GGTGTTCGAAAGAATACC (((.(((....))).)))	53.6	-45.6
GGTAGAGGAAACCCTACC (((((.(....).)))))	38.2	-33.4
GGTTCGACGAAAGTCACC (((..(((....))))))	24.9	-11.9
GATCATTTACATGATC ((((((....))))))	46.3	-35.2

Sequence	Tm [1] [°C]	folding enthalpy [2] [kcal/mol]
GATCAAATTATTGATC ((((((....))))))	41.4	-27.7
GCGGCCGGAAACAGCCGC (((((.(....).)))))	64.8	-22.9
GACAGGGGAAACCCTGCC (.(((((....))))).)	46.4	-13.8
GGTATCGAAAGATGCACC ((((((....)))..)))	33.9	-16.1
CGTAGCGGAAACGCGACG (((.(((....))).)))	59.1	-31
GCTTTGCGAAAGCCTAGC (((..((....))..)))	41.1	-13
GCCGAGCGAAAGCTCAGC ((.((((....)))).))	58	-18.1
GGGTAAGAAATTACCC ((((((....))))))	50.9	-27.4
GCGGGGCGAAAGCATCGC (((..((....))..)))	65.2	-33.1
GTAAGGCGAAAGCCGTAC (((.(((....))).)))	53	-14.2
GAGCACCGAAAGGTACTC (((.(((....))).)))	50	-36.7
GATCACTGTGTGATC ((((((...))))))	61.7	-31
GGTGGCGAAAGCCGTACC ((((((....)))..)))	44.7	-13.3
GAGTACGAAAGTATTCTC ((((((....)))..)))	42.6	-27.4
GACGCCGGAAACAGCGTC (((((.(....).)))))	54.8	-35.9
GGGCGGCGAAAGCCCCC (((.(((....))))))	65.6	-17.3
GATCTACCTATAGATC ((((((....))))))	40.5	-35
GGTCAGACGAAAGTCACC (((..(((....))))))	30.5	-14.6
GCTGGGCGAAAGCACCGC ((.(.((....)).).))	52.7	-20.7
GTGTGAACGAAAGTTCAC (((..(((....))))))	65.6	-12.9
GCGTCCAGACGC ((((....))))	56.6	-28.7
